Here are results for 13 molecules from ChEMBL document CHEMBL1671784 (J Med Chem, 2011).

Test [1] has as its target Mu-type opioid receptor (Rattus norvegicus, UniProt P33535). In words: Displacement of [3H]DAMGO from mu opioid receptor in Sprague-Dawley rat brain membrane by liquid scintillation counting. The test is classed as cell membranes. Background: Displacement assays read how much labelled ligand stays bound in the presence of the test substance.
Test [2] concerns the target Kappa-type opioid receptor (Cavia porcellus, UniProt P41144). In words: Displacement of [3H][Ile5,6]deltorphin 2 from delta opioid receptor in Sprague-Dawley rat brain membrane by liquid scintillation counting. The test is classed as cell membranes.
Test [3] can be described thus: Displacement of [3H]U69593 from kappa opioid receptor in guinea pig brain membrane by liquid scintillation counting. In kind it is cell membranes, Cavia porcellus.
Test [4] deals with Rattus norvegicus. In words: Antinociceptive activity in sc dosed Sprague-Dawley rat assessed as thermal-stimulus induced tail flick latency after 0.5 hrs. In kind it is functional. Background: In hot-plate and tail-flick tests a longer latency is read as antinociception.
Test [5] deals with Rattus norvegicus. The experiment in a line: Antinociceptive activity in sc dosed Sprague-Dawley rat assessed as thermal-stimulus induced tail flick latency after 1 hrs. In kind it is functional.
Test [6] concerns Rattus norvegicus. In words: Antinociceptive activity in sc dosed Sprague-Dawley rat assessed as thermal-stimulus induced tail flick latency after 2 hrs. The test is classed as functional.
Test [7] concerns Rattus norvegicus. In words: Antinociceptive activity in sc dosed Sprague-Dawley rat assessed as thermal-stimulus induced tail flick latency after 3 hrs. In kind it is functional.
Test [8] relates to Rattus norvegicus. The experiment in a line: Antinociceptive activity in sc dosed Sprague-Dawley rat assessed as thermal-stimulus induced tail flick latency relative to morphine. In kind it is functional.
Test [9] relates to Rattus norvegicus. The experiment in a line: Antinociceptive activity in Sprague-Dawley rat inflammatory model assessed as paw withdrawal latency at 170 nmol/kg, sc administered post carrageenan challenge. The test is classed as functional, organism-based. The essentials: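 Male Sprague-Dawley rats (250 g), unanesthetized; unilateral inflammation from 100 μL 1% carrageenan into the right hindpaw plantar surface. At 3 h post-carrageenan, compound given sc in 0.9% saline (100 μL); saline controls; 4–7 rats per group. Randall–Selitto paw pressure (blunt wedge piston, 48 g/s, 20 s cutoff) applied to the dorsal paw. Response is % change in withdrawal latency from the 3 h pre-drug value.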

The species entered for test [10] is Rattus norvegicus. Particulars: Sprague-Dawley, at 426 nmol/kg.
For test [11], the species on record is Rattus norvegicus. Particulars: Sprague-Dawley, at 426 nmol/kg. The source holds these as a separate data set.
The subject of test [12] is Rattus norvegicus. The experiment in a line: Antinociceptive activity in Sprague-Dawley rat inflammatory model assessed as paw withdrawal latency at 183 nmol/kg, sc administered post carrageenan challenge. In kind it is functional, organism-based.

Calls of active or inactive are those of the source.

Mu-type opioid receptor, sequence (P33535 whole entry): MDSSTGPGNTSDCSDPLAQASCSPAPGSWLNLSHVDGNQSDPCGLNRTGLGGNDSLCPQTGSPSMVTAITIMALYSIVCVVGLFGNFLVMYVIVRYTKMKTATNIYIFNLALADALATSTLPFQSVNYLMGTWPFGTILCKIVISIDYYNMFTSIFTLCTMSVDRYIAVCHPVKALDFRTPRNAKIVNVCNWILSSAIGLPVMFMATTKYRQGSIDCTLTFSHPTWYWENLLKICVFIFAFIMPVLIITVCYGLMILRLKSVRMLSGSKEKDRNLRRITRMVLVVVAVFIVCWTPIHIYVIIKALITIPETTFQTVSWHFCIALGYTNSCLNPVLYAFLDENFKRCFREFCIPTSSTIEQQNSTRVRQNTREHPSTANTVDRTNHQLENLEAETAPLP
Kappa-type opioid receptor, sequence (P41144 whole entry): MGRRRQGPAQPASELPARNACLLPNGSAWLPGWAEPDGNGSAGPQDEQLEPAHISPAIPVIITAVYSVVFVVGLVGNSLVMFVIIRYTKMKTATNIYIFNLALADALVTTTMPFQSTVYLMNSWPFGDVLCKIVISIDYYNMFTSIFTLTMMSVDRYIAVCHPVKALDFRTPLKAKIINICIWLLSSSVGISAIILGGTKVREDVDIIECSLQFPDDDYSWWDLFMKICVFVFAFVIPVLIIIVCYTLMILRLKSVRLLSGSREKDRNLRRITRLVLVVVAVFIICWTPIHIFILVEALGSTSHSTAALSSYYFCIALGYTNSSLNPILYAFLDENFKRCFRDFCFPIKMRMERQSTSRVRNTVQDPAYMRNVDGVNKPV

In the case of `CC(C)(C)OC(=O)CN[C@H]1CC[C@@]2(OCCCc3ccccc3)[C@H]3Cc4ccc(O)c5c4[C@@]2(CCN3CC2CC2)[C@H]1O5`, the Ki amounted to 1.38 nM in test [1], 1.49 nM in test [2] and 1.11 nM in test [3]. For the same molecule, the ED50 in test [4] was determined as 0.365 µmol/kg; in test [5] it was 0.348 µmol/kg; in test [6], 0.363 µmol/kg; in test [7], 0.427 µmol/kg. Also, the “fold change (FC)” value in [8] was found to be 17.

For `CN1CC[C@]23c4c5ccc(O)c4O[C@H]2[C@H](NCC(=O)OC(C)(C)C)CC[C@@]3(OCCCc2ccccc2)[C@H]1C5`, the values for the Ki in [1], in test [2] and in [3] were 1.03 nM, 2.02 nM and 0.92 nM, respectively. Also, the ED50 in test [4] was 0.164 µmol/kg; in [5], 0.0923 µmol/kg; in test [6], 0.124 µmol/kg; in test [7], 0.189 µmol/kg. The “fold change (FC)” value in test [8] was determined as 66.

Turning to `Cl.Cl.O=C(O)CN[C@@H]1CC[C@@]2(OCCCc3ccccc3)[C@H]3Cc4ccc(O)c5c4[C@@]2(CCN3CC2CC2)[C@H]1O5`, the values for the Ki in [1], in test [2] and in test [3] were 0.2 nM, 0.65 nM and 0.35 nM, respectively. The ED50 in test [4] came out at 1.56 µmol/kg; in [5] it was 0.183 µmol/kg; in test [6], 0.147 µmol/kg. Besides, in test [8], the “fold change (FC)” value worked out at 41.

For `CN1CC[C@]23c4c5ccc(O)c4O[C@H]2[C@H](NCC(=O)O)CC[C@@]3(OCCCc2ccccc2)[C@H]1C5`, the outcome in test [9] was Active.

On to `CC(C)(C)OC(=O)CN[C@@H]1CC[C@@]2(OCCCc3ccccc3)[C@H]3Cc4ccc(O)c5c4[C@@]2(CCN3CC2CC2)[C@H]1O5`, for which the Ki in test [1] turned out to be 1.01 nM; in test [2], 1.77 nM; in [3] it was 0.4 nM. Also, the ED50 in test [4] was determined as 0.0338 µmol/kg; in [5], 0.0268 µmol/kg; in test [6], 0.0344 µmol/kg; in [7], 0.056 µmol/kg.

`C=CC[N+]1(C)CC[C@]23c4c5ccc(O)c4O[C@H]2C(=O)CC[C@@]3(O)[C@H]1C5` (stereo partly drawn): the inhibition result in test [10] and in [11] was “Active” each time.

Take `CO[C@@]12CC[C@H](NCC(=O)O)[C@@H]3Oc4c(O)ccc5c4[C@@]31CCN(C)[C@@H]2C5`: the ED50 in test [4] was 0.137 µmol/kg; in test [5] it was 0.0585 µmol/kg; in [6], 0.143 µmol/kg; in [7] it was 0.437 µmol/kg.

For `Cl.Cl.O=C(O)CN[C@H]1CC[C@@]2(OCCCc3ccccc3)[C@H]3Cc4ccc(O)c5c4[C@@]2(CCN3CC2CC2)[C@H]1O5`, the inhibition constant Ki in test [1] amounted to 0.27 nM; in test [2], 0.64 nM; in test [3], 0.33 nM. For the same molecule, the ED50 in test [4] turned out to be 1.39 µmol/kg; in test [5], 0.349 µmol/kg; in test [6] it was 0.433 µmol/kg; in test [7], 0.543 µmol/kg. The “fold change (FC)” value in [8] was 17.

Regarding `CN1CC[C@]23c4c5ccc(O)c4O[C@H]2[C@@H](NCC(=O)OC(C)(C)C)CC[C@@]3(OCCCc2ccccc2)[C@H]1C5`, the Ki turned out to be 1.4 nM in [1], 1.26 nM in test [2] and 1.01 nM in test [3]. Further, the median effective dose (ED50) in test [4] is 0.0635 µmol/kg; in [5] it was 0.0583 µmol/kg; in test [6] it was 0.084 µmol/kg; in [7], 0.148 µmol/kg. The “fold change (FC)” value in test [8] is listed as 104.

Turning to `CN1CC[C@]23c4c5ccc(O)c4O[C@H]2[C@@H](O)C=C[C@H]3[C@H]1C5` [MORPHINE], the ED50 in test [4] came to 6.05 µmol/kg; in test [5], 7.63 µmol/kg; in test [6], 13.3 µmol/kg.

Consider `CN1CC[C@]23c4c5ccc(O)c4O[C@H]2[C@@H](NCC(=O)O)CC[C@@]3(OCCCc2ccccc2)[C@H]1C5`, for which the result in test [9] was Active.

With `CO[C@@]12CC[C@@H](NCC(=O)O)[C@@H]3Oc4c(O)ccc5c4[C@@]31CCN(C)[C@@H]2C5`, the ED50 in [4] was 0.0508 µmol/kg; in test [5], 0.029 µmol/kg; in test [6] it was 0.0433 µmol/kg. The outcome in test [12] was Active.

As to `CN1CC[C@]23c4c5ccc(O)c4O[C@@]2(C)C(=O)CC[C@@]3(OCCCc2ccccc2)[C@H]1C5`, the Ki in [2] turned out to be 0.54 nM; in test [3] it was 0.14 nM.

A word on the Ki: it is a dissociation constant, usually derived from enzyme kinetics or from competition with a known ligand. As usually defined, the ED50 is the midpoint of the dose-response relation.
